# Measurements collected from several papers.
# Protocols differ between the studies behind these lines.
# Target: Tyrosine-protein kinase receptor TYRO3 (TYRO3, Homo sapiens, UniProt Q06418)
SMILES,test,conditions,measurement,result
Cn1c2c(Cl)c(Cl)ccc2c2cc(N)[nH]c(=O)c21,"thermal stability, DSF",10 µM,ΔTm,1.1 °C
Cc1cnc(NC2CCOCC2)nc1-n1cnc(C(=O)NC(CN)c2cc(F)cc(Cl)c2)c1 (centres unmarked),"enzyme activity, inhibitor, radiometric",1 µM,remaining activity,118%
Cn1c2c(c3ccc(Cl)c(Cl)c31)C(C#N)C1(CCNCC1)NC2=O (racemic),"thermal stability, DSF",10 µM,ΔTm,-0.4 °C
O=C(Nc1cnn(-c2csc(C(=O)NC3COC3)c2)c1)Nc1ccccc1Cl,"enzyme activity, inhibitor",5 µM,remaining activity,75.4%
CCCOc1ccc(OC)c(F)c1C(=O)c1ccc(C(=O)N[C@@H]2CNC[C@H]2NC(=O)c2ccc3[nH]ncc3c2)cc1,"enzyme activity, inhibitor",10 µM,remaining activity,51%
C[C@@]1(Cc2ccc(C#N)cc2)C(=O)N(c2cc(Cl)cc(Cl)c2)c2ncc(C(=O)NC3(c4nc(C5CCC5)no4)CC3)n21,"cell-free assay, competition with immobilised ligand",1 µM,remaining binding,100%
COc1cc(Cl)c(C(=O)N[C@@H](CN[C@H]2CC[C@@H](N)CC2)Cc2ccc(C#N)cc2)cc1-c1ccc(CN[C@H](C)c2ccc(C)cc2)o1,"enzyme activity, inhibitor",1 µM,remaining activity,85%
Cc1c(C(=O)O)cc(-c2ccc(C3CCNCC3)cc2)c2ccc(-c3ccc(C(F)(F)F)cc3)cc12,"cell-free assay, competition with immobilised ligand",1 µM,remaining binding,100%
O=C(Nc1cnn(-c2csc(C(=O)NC3COC3)c2)c1)Nc1c(F)cccc1Cl,"enzyme activity, inhibitor",5 µM,remaining activity,68.4%
C=CC(=O)Nc1cc(Nc2nccc(Nc3cc(Cl)c(F)cc3C(C)(C)O)n2)c(OC)cc1N1CC[C@@H](N(C)C)C1,"enzyme activity, inhibitor",1 µM,inhibition,5%
Cn1cc(Cl)c2c(Oc3c(F)cc(Nc4cc(Cl)nc(N)n4)cc3F)ccnc21,"cell-free assay, competition with immobilised ligand",0.1 µM,remaining binding,80%
N#CCCc1ccc2c(c1)-c1[nH]c3ccc([N+](=O)[O-])cc3c1CC(=O)N2,cell-free assay,0.5 µM,remaining signal,94.8%
CCCOc1ccc([C@H]2[C@H](C(=O)O)[C@@H](c3ccc4c(c3)OCO4)CN2CC(=O)Nc2c(CC)cccc2CC)cc1,"cell-free assay, competition with immobilised ligand",1 µM,remaining binding,100%
CC/C(=N\NC(=O)NCc1cccc(O)c1)c1ccc(O)c(C)c1O,"enzyme activity, inhibitor",0.1 µM,inhibition,2.7%
CC(C)(C)c1nc2c(s1)c1nc(N)ncc1c1ccc(NS(=O)(=O)c3c(F)cccc3F)c(F)c12,"enzyme activity, inhibitor, radiometric",1 µM,remaining activity,91%
Cn1c2c(c3ccccc31)C(C#N)C(C)(C)NC2=O (centres unmarked),"thermal stability, DSF",10 µM,ΔTm,-0.1 °C
Nc1cnc(N2CCc3cc(S(=O)(=O)Nc4c(F)cc(Cl)cc4F)cc(N4CCCC4=O)c32)nc1,"cell-free assay, competition with immobilised ligand",1 µM,remaining binding,100%
CC(C)(O)[C@H]1CC[C@H](Nc2ccc3ncc(-c4cccc(C(F)(F)F)c4)n3n2)CC1,"enzyme activity, inhibitor",1 µM,remaining activity,22.3%
CCN(CC)CCNC(=O)c1c(C)[nH]c(/C=C2\C(=O)Nc3ccc(F)cc32)c1C,cell-free assay,0.3 µM,inhibition,72%
CCOc1cc(-c2nncn2C)ccc1Nc1ncc2cc(C)nc(NCC(C)(C)C)c2n1,"enzyme activity, inhibitor, FRET",1 µM,inhibition,19%
Cc1nc(N2CC[C@@H](O)C2)ncc1-c1cc(C(F)(F)F)cc2[nH]ncc12,"cell-free assay, competition with immobilised ligand",1 µM,remaining binding,66%
CNC(=O)c1cc(Oc2ccc(NC(=O)Nc3ccc(Cl)c(C(F)(F)F)c3)cc2)ccn1,cell-free assay,0.5 µM,remaining signal,91.7%
O=C(N1CCS(=O)(=O)CC1)N1C[C@H](c2ccc(OC(F)(F)F)cc2)C[C@H](c2nc(C3CC3)no2)C1,"cell-free assay, competition with immobilised ligand",1 µM,remaining binding,98%
COc1cc2ncnc(Nc3ccc(Oc4ccccc4)cc3C)c2cc1OC,"enzyme activity, inhibitor",1 µM,inhibition,70%
Cc1ccc(C(=O)NCc2ccsc2)cc1C#Cc1cn(C(C)C)c2ncnc(N)c12,"enzyme activity, inhibitor",1 µM,activity vs control,89%
Cc1ccc(C(=O)Nc2ccc(CN3CCN(C)CC3)c(C(F)(F)F)c2)cc1C#Cc1cnc2cccnn12,cell-free assay,23.5 nM,remaining signal,73%
Cc1ccc(Nc2nccc(N(C)c3ccc4c(C)n(C)nc4c3)n2)cc1S(N)(=O)=O,cell-free assay,0.3 µM,inhibition,26%
CCCCN(CCCC)C(=O)CN1C[C@@H](c2cc(OC)c3c(c2)OCO3)[C@H](C(=O)O)[C@H]1CC(C)(C)CCC,"cell-free assay, competition with immobilised ligand",1 µM,remaining binding,97.1%
Cn1c2c(Cl)c(Cl)ccc2c2cn[nH]c(=O)c21,"thermal stability, DSF",10 µM,ΔTm,1 °C
